According to ChEMBL document CHEMBL1144782, “Isoindolo[2,1-a]quinoxaline derivatives, novel potent antitumor agents with dual inhibition of tubulin polymerization and topoisomerase I” (2008):

What follows are compounds tested on NCI-H23 (assay: Antitumor activity against human NCI-H23 cells). Settings: not given.
Assay type: functional
Procedure, shortened: (§1)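 Run by the NCI in its in vitro disease-oriented screen of about 60 human tumour cell lines. For each line it reports pGI50 (50% net growth inhibition), pTGI (total growth inhibition) and pLC50 (50% net cell death), each as –log molar concentration. Where an effect was not reached within the tested range, the highest tested concentration was used.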
`O=c1[nH]c2cc(Cl)c(Cl)cc2n2cc3ccccc3c12` showed a GI50 of 17.4 µM and an LC50 (50% net cell kill) of 56.2 µM.

Same assay, conditions: read-out: pTGI (converted)
Work on `O=c1[nH]c2cc(Cl)c(Cl)cc2n2cc3ccccc3c12` yielded a TGI of 30.9 µM.

What follows are compounds tested on HCC 2998 (assay: Antitumor activity against human HCC2998 cells). Settings: not given.
Assay type: functional
Procedure, shortened: as §1
For `O=c1[nH]c2cc(Cl)c(Cl)cc2n2cc3ccccc3c12`, the GI50 was 0.813 µM and the LC50 was 43.7 µM.

Same assay, conditions: read-out: pTGI (converted)
`O=c1[nH]c2cc(Cl)c(Cl)cc2n2cc3ccccc3c12` was tested, and the TGI was 18.6 µM.

These compounds were tested on HCT-15 (assay: Antitumor activity against human HCT15 cells). Settings: not given.
Assay type: functional
Procedure, shortened: as §1
With `O=c1[nH]c2cc(Cl)c(Cl)cc2n2cc3ccccc3c12` the GI50 was 16.6 µM.

Same assay, conditions: read-out: Log LC50 (the source's name) (converted)
In the case of `O=c1[nH]c2cc(Cl)c(Cl)cc2n2cc3ccccc3c12`, the CC50 is reported as 55 µM.

Same assay, conditions: read-out: pTGI (converted)
Work on `O=c1[nH]c2cc(Cl)c(Cl)cc2n2cc3ccccc3c12` yielded a TGI of 30.2 µM.

Each compound was assayed on U-251 (assay: Antitumor activity against human U251 cells). Settings: not given.
Assay type: functional
Procedure, shortened: (§2)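 NCI 60-cell-line screen. Parameters were GI50 (50% net growth inhibition), TGI and LC50, each reported as –log molar concentration. Where an effect was not reached within the tested range, the highest tested concentration was used in the calculation.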
For `O=c1[nH]c2cc(Cl)c(Cl)cc2n2cc3ccccc3c12`, the GI50 was 16.2 µM.

Same assay, conditions: read-out: Log LC50 (the source's name) (converted)
For `O=c1[nH]c2cc(Cl)c(Cl)cc2n2cc3ccccc3c12`, the CC50 was 55 µM.

Same assay, conditions: read-out: pTGI (converted)
With `O=c1[nH]c2cc(Cl)c(Cl)cc2n2cc3ccccc3c12` the TGI was 30.2 µM.

Each compound was assayed on DU-145 (assay: Antitumor activity against human DU145 cells). Settings: not given.
Assay type: functional
Procedure, shortened: as §1
Work on `O=c1[nH]c2cc(Cl)c(Cl)cc2n2cc3ccccc3c12` yielded a GI50 of 31.6 µM.

Same assay, conditions: Homo sapiens, DU-145
`O=c1[nH]c2cc(Cl)c(Cl)cc2n2cc3ccccc3c12` showed a GI50 of 17.8 µM.

Same assay, conditions: Homo sapiens, DU-145; read-out: Log LC50 (the source's name) (converted)
With `O=c1[nH]c2cc(Cl)c(Cl)cc2n2cc3ccccc3c12` the CC50 was 56.2 µM.

Each compound was assayed on 786-0 (assay: Antitumor activity against human 786-0 cells). Settings: not given.
Assay type: functional
Procedure, shortened: as §1
`O=c1[nH]c2cc(Cl)c(Cl)cc2n2cc3ccccc3c12` was tested, and the GI50 was 25.1 µM.

Same assay, conditions: read-out: Log LC50 (the source's name) (converted)
In the case of `O=c1[nH]c2cc(Cl)c(Cl)cc2n2cc3ccccc3c12`, the CC50 is reported as 63.1 µM.

Same assay, conditions: read-out: pTGI (converted)
With `O=c1[nH]c2cc(Cl)c(Cl)cc2n2cc3ccccc3c12` the TGI was 39.8 µM.

The compounds below were run on HCT-116 (assay: Antitumor activity against human HCT116 cells). Settings: not given.
Assay type: functional
Procedure, shortened: as §1
`O=c1[nH]c2cc(Cl)c(Cl)cc2n2cc3ccccc3c12` was tested, and the GI50 was 20.9 µM and the LC50 was 58.9 µM.

Same assay, conditions: read-out: pTGI (converted)
Work on `O=c1[nH]c2cc(Cl)c(Cl)cc2n2cc3ccccc3c12` yielded a TGI of 35.5 µM.

These compounds were tested on OVCAR-5 (assay: Antitumor activity against human OVCAR5 cells). Settings: not given.
Assay type: functional
Procedure, shortened: as §1
`O=c1[nH]c2cc(Cl)c(Cl)cc2n2cc3ccccc3c12` showed a GI50 of 17 µM and an LC50 (50% net cell death) of 55 µM.

Same assay, conditions: read-out: pTGI (converted)
`O=c1[nH]c2cc(Cl)c(Cl)cc2n2cc3ccccc3c12` was tested, and the TGI was 30.9 µM.

What follows are compounds tested on OVCAR-4 (assay: Antitumor activity against human OVCAR4 cells). Settings: not given.
Assay type: functional
Procedure, shortened: as §1
`O=c1[nH]c2cc(Cl)c(Cl)cc2n2cc3ccccc3c12` was tested, and the GI50 was 20.4 µM and the LC50 (50% net cell kill) was greater than 100 µM.

Same assay, conditions: read-out: pTGI (converted)
Compound `O=c1[nH]c2cc(Cl)c(Cl)cc2n2cc3ccccc3c12` has a TGI of 50.1 µM.

These compounds were tested on RPMI-8226 (assay: Antitumor activity against human RPMI8226 cells). Settings: not given.
Assay type: functional
Procedure, shortened: as §1
Work on `O=c1[nH]c2cc(Cl)c(Cl)cc2n2cc3ccccc3c12` yielded a GI50 of 22.4 µM.

Same assay, conditions: read-out: Log LC50 (the source's name) (converted)
`O=c1[nH]c2cc(Cl)c(Cl)cc2n2cc3ccccc3c12` showed a CC50 greater than 100 µM.

Same assay, conditions: read-out: pTGI (converted)
`O=c1[nH]c2cc(Cl)c(Cl)cc2n2cc3ccccc3c12` gave a TGI of 49 µM.

What follows are compounds tested on NCI/ADR-RES (assay: Antitumor activity against human NCI/ADR-RES cells). Settings: not given.
Assay type: functional
Procedure, shortened: as §1
Compound `O=c1[nH]c2cc(Cl)c(Cl)cc2n2cc3ccccc3c12` has a GI50 of 17.8 µM and an LC50 of 56.2 µM.

Same assay, conditions: read-out: pTGI (converted)
`O=c1[nH]c2cc(Cl)c(Cl)cc2n2cc3ccccc3c12` was tested, and the TGI was 31.6 µM.

Each compound was assayed on NCI-H460 (assay: Antitumor activity against human NCI-H460 cells). Settings: not given.
Assay type: functional
Procedure, shortened: as §1
Compound `O=c1[nH]c2cc(Cl)c(Cl)cc2n2cc3ccccc3c12` has a GI50 of 18.6 µM.

Same assay, conditions: read-out: Log LC50 (the source's name) (converted)
In the case of `O=c1[nH]c2cc(Cl)c(Cl)cc2n2cc3ccccc3c12`, the CC50 is reported as 57.5 µM.

Same assay, conditions: read-out: pTGI (converted)
`O=c1[nH]c2cc(Cl)c(Cl)cc2n2cc3ccccc3c12` gave a TGI of 33.1 µM.

What follows are compounds tested on Hs-578T (assay: Antitumor activity against human HS578T cells). Settings: not given.
Assay type: functional
Procedure, shortened: as §1
Work on `O=c1[nH]c2cc(Cl)c(Cl)cc2n2cc3ccccc3c12` yielded a GI50 of 20 µM.

Same assay, conditions: read-out: Log LC50 (the source's name) (converted)
Compound `O=c1[nH]c2cc(Cl)c(Cl)cc2n2cc3ccccc3c12` has a CC50 greater than 100 µM.

Same assay, conditions: read-out: pTGI (converted)
`O=c1[nH]c2cc(Cl)c(Cl)cc2n2cc3ccccc3c12` was tested, and the TGI was 52.5 µM.

The compounds below were run on BT-549 (assay: Antitumor activity against human BT549 cells). Settings: not given.
Assay type: functional
Procedure, shortened: as §1
`O=c1[nH]c2cc(Cl)c(Cl)cc2n2cc3ccccc3c12` gave a GI50 of 26.3 µM and an LC50 (50% net cell kill) greater than 100 µM.

Same assay, conditions: read-out: pTGI (converted)
`O=c1[nH]c2cc(Cl)c(Cl)cc2n2cc3ccccc3c12` gave a TGI of 57.5 µM.

These compounds were tested on SF-268 (assay: Cell viability against human SF268 cells at 10 uM). Settings: not given.
Assay type: functional
With `O=c1[nH]c2cc(Cl)c(Cl)cc2n2cc3ccccc3c12` the Activity was 13%.

These compounds were tested on SF-539 (assay: Antitumor activity against human SF539 cells). Settings: not given.
Assay type: functional
Procedure, shortened: as §1
Compound `O=c1[nH]c2cc(Cl)c(Cl)cc2n2cc3ccccc3c12` has a GI50 of 19.1 µM and an LC50 (50% net cell kill) of 81.3 µM.

Same assay, conditions: read-out: pTGI (converted)
Compound `O=c1[nH]c2cc(Cl)c(Cl)cc2n2cc3ccccc3c12` has a TGI of 39.8 µM.

These compounds were tested on SK-OV-3 (assay: Antitumor activity against human SKOV3 cells). Settings: not given.
Assay type: functional
Procedure, shortened: as §1
In the case of `O=c1[nH]c2cc(Cl)c(Cl)cc2n2cc3ccccc3c12`, the GI50 is reported as 18.2 µM and the LC50 (50% net cell kill) is reported as 61.7 µM.

Same assay, conditions: read-out: pTGI (converted)
`O=c1[nH]c2cc(Cl)c(Cl)cc2n2cc3ccccc3c12` was tested, and the TGI was 33.1 µM.

These compounds were tested on MCF7 (assay: Cell viability against human MCF7 cells at 10 uM). Settings: not given.
Assay type: functional
With `O=c1[nH]c2cc(Cl)c(Cl)cc2n2cc3ccccc3c12` the Activity was 10%.

The compounds below were run on CCRF-CEM (assay: Growth inhibition of human CEM cells after 72 hrs by MTT assay). Settings: not given.
Assay type: functional
Procedure, shortened: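 Growth inhibition by MTT after 72 h incubation. Resistant sublines: LoVoDoxo and MCF-7 MDR were kept in 0.1 µg/mL doxorubicin; CEMVbl-100 was selected against vinblastine. GI50 given as mean ± SEM of three independent experiments. Resistance index is resistant-line GI50 over parental GI50.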
`O=c1[nH]c2cc(Cl)c(Cl)cc2n2cc3ccccc3c12` gave a GI50 of 2.2 µM.

The compounds below were run on SR (assay: Antitumor activity against human SR cells). Settings: not given.
Assay type: functional
Procedure, shortened: as §2
`O=c1[nH]c2cc(Cl)c(Cl)cc2n2cc3ccccc3c12` showed a GI50 of 17.4 µM and an LC50 of 87.1 µM.

Same assay, conditions: read-out: pTGI (converted)
Work on `O=c1[nH]c2cc(Cl)c(Cl)cc2n2cc3ccccc3c12` yielded a TGI of 38.9 µM.

What follows are compounds tested on SK-MEL-5 (assay: Antitumor activity against human SKMEL5 cells). Settings: not given.
Assay type: functional
Procedure, shortened: as §1
Work on `O=c1[nH]c2cc(Cl)c(Cl)cc2n2cc3ccccc3c12` yielded a GI50 of 20 µM and an LC50 of 87.1 µM.

Same assay, conditions: read-out: pTGI (converted)
`O=c1[nH]c2cc(Cl)c(Cl)cc2n2cc3ccccc3c12` gave a TGI of 41.7 µM.

What follows are compounds tested on OVCAR-3 (assay: Antitumor activity against human OVCAR-3 cells). Settings: not given.
Assay type: functional
Procedure, shortened: as §1
`O=c1[nH]c2cc(Cl)c(Cl)cc2n2cc3ccccc3c12` gave a GI50 of 18.6 µM and an LC50 (50% net cell death) of 57.5 µM.

Same assay, conditions: read-out: pTGI (converted)
For `O=c1[nH]c2cc(Cl)c(Cl)cc2n2cc3ccccc3c12`, the TGI was 32.4 µM.

Each compound was assayed on ACHN (assay: Antitumor activity against human ACHN cells). Settings: not given.
Assay type: functional
Procedure, shortened: as §1
In the case of `O=c1[nH]c2cc(Cl)c(Cl)cc2n2cc3ccccc3c12`, the GI50 is reported as 15.5 µM and the LC50 (50% net cell kill) is reported as 53.7 µM.

Same assay, conditions: read-out: pTGI (converted)
With `O=c1[nH]c2cc(Cl)c(Cl)cc2n2cc3ccccc3c12` the TGI was 28.8 µM.

The compounds below were run on T47D (assay: Antitumor activity against human T47D cells). Settings: not given.
Assay type: functional
Procedure, shortened: as §2
Compound `O=c1[nH]c2cc(Cl)c(Cl)cc2n2cc3ccccc3c12` has a GI50 of 30.9 µM and an LC50 greater than 100 µM.

Same assay, conditions: read-out: pTGI (converted)
Work on `O=c1[nH]c2cc(Cl)c(Cl)cc2n2cc3ccccc3c12` yielded a TGI of 75.9 µM.

These compounds were tested on CCRF-CEM (assay: Resistance index, Ratio of GI50 for human vinblastine-resistant CEM cells to GI50 for human CEM cells). Settings: not given.
Assay type: functional
`O=c1[nH]c2cc(Cl)c(Cl)cc2n2cc3ccccc3c12` showed a RatioGI50 of 0.86.
